T cruzi inh = T. cruzi replication inhibition; T. cruzi beta-gal in NIH3T3, luminescence, 90 h; inhibition, % (test concentration not listed); AID 1885; actives 1.4% (n = 300,000);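 active = mean inhibition across valid replicates above about 55%, limit read from the data; inconclusive = mean below that limit but half or more replicates reach it; inactive = mean below it, under half of replicates reach it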;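 also: signal also drops with host cell toxicity which is not excluded here; higher percent means less beta-gal luminescence so fewer parasites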
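compound dosing = single 50 nL compound addition per well in DMSO | material = NIH/3T3 host cells with β-galactosidase reporter T. cruzi | input = 5,000 host fibroblasts per well | timing = ≥90 h infection period, 3 h prior cell attachment | read-out basis = percent inhibition of parasite-derived β-gal signal | detection = GalScreen β-gal luminescence, detergent lysis, 60 min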
Calb FLC = C. albicans growth modulation with fluconazole; C. albicans CaCi-2 + fluconazole, Alamar Blue growth, 48 h; growth inhibition, % (test concentration not listed); actives 0.57% (n = 300,000);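 active = growth inhibition above about 58% in most replicates, limit read from the data, passing the limit was not always enough; inconclusive = exactly half the replicates above a set limit; inactive = most replicates below a set limit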;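 also: all wells also contain fluconazole at 8 µg/ml as a sub-toxic cotreatment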
SKKanGAS inh = inhibitors of SKKanGAS S. pyogenes growth in kanamycin (SK-promoter or general growth effect). AID 1662. BacTiter-Glo, 6 h. actives 1.3% (n = 300,000). inhibition, % at 7.5 µM;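 active = mean replicate score, as percent of positive control median, at least 50; inconclusive = mean below 50 but one replicate at or above 50; inactive = mean and every replicate below 50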;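 also: strain carries kanamycin resistance gene driven by streptokinase promoter and grows in 40 µg/ml kanamycin; loss of luminescence reflects streptokinase promoter inhibition or plain growth inhibition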
Mdm2-MdmX inh = human Mdm2/MdmX binding inhibition. SaOS-2 split-luciferase Mdm2/MdmX complementation, luminescence. inhibition, % at 8 µM. actives 3% (n = 330,000). AID 485346;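 active = inhibition of at least 50% at 8 µM in the primary screen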
Target sequence (O15151 whole entry, looked up): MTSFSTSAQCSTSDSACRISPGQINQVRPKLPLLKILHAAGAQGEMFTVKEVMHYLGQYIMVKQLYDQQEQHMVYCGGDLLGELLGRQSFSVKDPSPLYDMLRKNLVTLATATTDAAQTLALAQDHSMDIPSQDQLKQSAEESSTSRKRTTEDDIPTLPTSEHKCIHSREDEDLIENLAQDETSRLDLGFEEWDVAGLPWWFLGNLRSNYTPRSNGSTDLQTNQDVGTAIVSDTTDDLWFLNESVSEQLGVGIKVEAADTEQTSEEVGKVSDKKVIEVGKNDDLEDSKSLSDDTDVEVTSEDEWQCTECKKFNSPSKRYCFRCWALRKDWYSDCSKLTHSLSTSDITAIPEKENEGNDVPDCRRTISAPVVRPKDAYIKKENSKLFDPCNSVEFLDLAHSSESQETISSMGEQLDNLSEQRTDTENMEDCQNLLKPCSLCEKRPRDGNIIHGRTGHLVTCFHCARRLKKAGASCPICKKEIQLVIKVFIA
Target sequence (Q00987 whole entry, looked up): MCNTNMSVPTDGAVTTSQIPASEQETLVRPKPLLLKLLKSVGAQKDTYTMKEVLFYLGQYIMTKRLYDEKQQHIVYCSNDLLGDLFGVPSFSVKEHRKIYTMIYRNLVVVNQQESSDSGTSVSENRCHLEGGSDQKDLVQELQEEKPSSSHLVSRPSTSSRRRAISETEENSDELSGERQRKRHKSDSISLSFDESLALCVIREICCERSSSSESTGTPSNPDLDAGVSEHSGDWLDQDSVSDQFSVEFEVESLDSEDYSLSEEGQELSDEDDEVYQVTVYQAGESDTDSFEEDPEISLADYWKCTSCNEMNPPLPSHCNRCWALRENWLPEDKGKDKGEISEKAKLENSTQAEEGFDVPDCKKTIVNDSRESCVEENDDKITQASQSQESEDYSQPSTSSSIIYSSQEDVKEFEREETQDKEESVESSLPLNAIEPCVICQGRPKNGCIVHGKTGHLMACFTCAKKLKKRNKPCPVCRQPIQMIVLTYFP
CSC inhib = blocks cancer stem cells | cancer stem cell-like cells viability, luminescence | inhibition, % at 7.5 µM | actives 1.1% (n = 300,000); in the data active = inhibition above about 75%; inconclusive = no clear call, values can overlap the other calls; tested in HMLE shEcad cells
Beta cell apopt = beta cell apoptosis inhibition; INS-1E cytokine-induced death, ATP luminescence, 48 h; percent of positive-control rescue, neutral wells zero; actives 0.8% (n = 300,000); protection from apoptosis, % (concentration not given with the values); AID 435005;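 active = Every replicate reaches about 75%, or at least half do and their mean reaches it too, limit read from the data; inconclusive = At least half of replicates reach the limit but their mean does not; inactive = Under half of replicates reach the limit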;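 also: higher means more ATP so stronger rescue from cytokine killing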
Mdm2 MdmX conf = confirmation of human Mdm2/MdmX interaction inhibitors | shares compounds with Mdm2-MdmX inh | Mdm2-MdmX binding, luminescent assay | inhibition, % at 8 µM | actives 55% (n = 10,000) | AID 489028; in the data active = inhibition above about 40%
Full FLuc ctr = full-length luciferase inhibition in Mdm2/MdmX counter-screen; AID 504607; actives 77% (n = 6,200); SaOS-2 full-length luciferase counterscreen, luminescence; shares compounds with Mdm2-MdmX inh; inhibition, % at 8 µM;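 active = mean inhibition at 8 µM reaching about 37%, which flags the compound as non-specific, limit read from the data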;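 also: p53-null SaOS-2 cells with luciferase driven by a doxycycline-inducible promoter; compound on cells about two nights before reading with doxycycline added after day one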
Of the large screens only hits and unclear results are named; the others gave an inactive call (follow-up assays come after a bar, where shown); ! = not confirmed by another sample. Rows were chosen to be rich in hits. Some 5.7% of all compounds tested hit in one or more screens of this group.

COC(=O)c1ccc(/C=C2/SC(=S)N(CCCC(=O)Nc3ccccn3)C2=O)cc1	Mdm2-MdmX inh 75 | Mdm2 MdmX conf inactive
NCCCC[C@H]1CNC(=O)C(=O)N1CCc1cccc(F)c1	none
COC(=O)c1ccc(OC)c(Cn2c(=O)n(C)c(=O)c3sccc32)c1	none
COc1ccc(N=C2S/C(=C\c3ccc(N4CCOCC4)o3)C(=O)N2CCc2c[nH]c3ccccc23)cc1	T cruzi inh 56.4, SKKanGAS inh 59.5, Mdm2-MdmX inh 94.7, Beta cell apopt 104.7 | Mdm2 MdmX conf 98.7 | Full FLuc ctr inactive
COc1ccc(N(Cc2cc(=O)[nH]c3ccccc23)C(=O)CCl)cc1	Mdm2-MdmX inh 100 | Mdm2 MdmX conf 79 | Full FLuc ctr 63
O=C(Nc1nnc(-c2cccs2)o1)c1cccc(Oc2ccccc2)c1	Mdm2-MdmX inh 55 (no result: T cruzi inh, Calb FLC, SKKanGAS inh) | Mdm2 MdmX conf inactive
COC(=O)c1ccccc1NC1=C/C(=N\S(=O)(=O)c2ccc(C(=O)O)cc2)c2ccccc2C1=O	SKKanGAS inh 93, Mdm2-MdmX inh 90, Beta cell apopt 110 (no result: CSC inhib) | Mdm2 MdmX conf 68 | Full FLuc ctr inactive
CN(CCCC1CCCC1)C(=O)CC1C(=O)NCCN1Cc1ccc(F)cc1 (stereo not drawn)	none (no result: Beta cell apopt)
Nc1ccc2nc(SCc3ccccc3F)sc2c1	none
Cc1ccc(N(Cc2cc3ccccc3[nH]c2=O)C(=O)c2cccs2)cc1C	none (no result: CSC inhib, Beta cell apopt)
CCOC(=O)N1CCC(Nc2ccc(N3C(=O)C4CCCCC4C3=O)cc2[N+](=O)[O-])CC1 (stereo not drawn)	none
O=C(Nc1ccncc1)c1cc(S(=O)(=O)N2CCCC2)ccc1Cl	none (no result: T cruzi inh, Calb FLC, SKKanGAS inh)
CCN(CC)CCN(CC(=O)Nc1c(C)cc(C)cc1C)C(=O)c1ccccc1	none (no result: Beta cell apopt)
O=C(N/N=C/c1ccc2c(c1)OCO2)c1sc2cc(Cl)ccc2c1Cl	Mdm2-MdmX inh 62 | Mdm2 MdmX conf inactive | Full FLuc ctr 50
S=C(NCCC(c1ccccc1)c1ccccc1)Nc1ccccc1Cl	none
COc1ccc([C@H]2CC(=O)C=C(c3cccc(CO)c3)C2)cc1	none (no result: T cruzi inh, Calb FLC, SKKanGAS inh)
CC(C)n1cnc2c(N(C)c3cccc(Cl)c3)nc(N(CCO)CCO)nc21	none
NNC(=O)CSc1c(-c2ccccc2)c2cc(Cl)ccc2[nH]c1=O	none
COc1ccc(NC(=O)COC(=O)C2CC2)c(OC)c1	none (no result: T cruzi inh, Calb FLC, SKKanGAS inh)
COc1ccc(N2CC(O)=C(c3nc(-c4ccc(Cl)cc4)cs3)C2=N)cc1	Mdm2-MdmX inh 53 | Mdm2 MdmX conf 42 | Full FLuc ctr 63
COc1ccc(-c2c(C)nn(-c3ccccc3)c2N)cc1	none
CCCCCc1cc(=O)oc2c(C(CCN3CCCCC3)c3ccc4c(c3)OCO4)c(OC)cc(OC)c12 (stereo not drawn)	Mdm2-MdmX inh 93, CSC inhib inconclusive, Beta cell apopt 98 | Mdm2 MdmX conf 49 | Full FLuc ctr 65
COc1ccc(C(=O)CSc2ccc(-c3ccccc3)nn2)cc1	none
Cc1ccccc1C(=O)c1cccn1CC(=O)NCCN1CCN(c2cccc(C)c2C)CC1	Mdm2-MdmX inh 79 | Mdm2 MdmX conf 48 | Full FLuc ctr 59
CCC(C)Nc1nc(-c2ccccn2)nc2ccccc12 (stereo not drawn)	T cruzi inh 64, SKKanGAS inh 89, Mdm2-MdmX inh 82, Beta cell apopt 90 | Mdm2 MdmX conf 58 | Full FLuc ctr inactive
CC[C@@]1(C(=O)OC)N[C@H](CN(C)C(C)=O)[C@@H]2C(=O)N(Cc3ccccc3)C(=O)[C@@H]21	none (no result: T cruzi inh, Calb FLC, SKKanGAS inh, CSC inhib, Beta cell apopt)
COc1ccc(N(CC(=O)NCc2ccccc2)C(=O)Cn2nnc(-c3ccccc3F)n2)cc1OC	Calb FLC inconclusive
Oc1c(C(c2ccccn2)N2CCC(Cc3ccccc3)CC2)cc(Cl)c2cccnc12 (stereo not drawn)	Calb FLC 105.0, SKKanGAS inh 74.9, Mdm2-MdmX inh 55.7 (no result: CSC inhib) | Mdm2 MdmX conf inactive | Full FLuc ctr inactive
CC(C)(C)C1CCC(CN2C(Nc3ccccc3)=NC[C@@H]2Cc2ccccc2)CC1 (stereo partly drawn)	Mdm2-MdmX inh 100, CSC inhib 107 (no result: T cruzi inh, Calb FLC, SKKanGAS inh) | Mdm2 MdmX conf inactive | Full FLuc ctr 47
Cc1cccc(NC(=O)CNC(=O)Cn2cc(C(F)(F)F)cc(Cl)c2=O)c1C	none (no result: T cruzi inh, Calb FLC, SKKanGAS inh, CSC inhib, Beta cell apopt)
CCOc1ccc2nc(NC3=NC(c4ccc(OC)cc4)CC(=O)N3)nc(C)c2c1 (stereo not drawn)	Mdm2-MdmX inh 98.5, CSC inhib 75.6 | Mdm2 MdmX conf inactive | Full FLuc ctr inactive
Cc1cc(C(=O)COC(=O)c2ccccc2Br)c(C)n1CC1CCCO1 (stereo not drawn)	Mdm2-MdmX inh 90.9 | Mdm2 MdmX conf 93.2 | Full FLuc ctr 38.6
N#CC1(c2ccc(NC(=O)c3ccccc3)cc2)CCCC1	none (no result: Mdm2-MdmX inh)
COc1ccc(N/C=C/C(=O)c2sc(-c3ccccc3)nc2C)cc1	Mdm2-MdmX inh 58.7 | Mdm2 MdmX conf inactive | Full FLuc ctr 98.5
O=C1c2cccc3c([N+](=O)[O-])ccc(c23)C(=O)N1c1ccc(Cl)cn1	Mdm2-MdmX inh 100, CSC inhib 112 | Mdm2 MdmX conf 100 | Full FLuc ctr 54
CCN(CC)c1ccc(/C=N/NC(=O)c2nnn(-c3nonc3N)c2C(C)C)c(O)c1	Calb FLC inconclusive, SKKanGAS inh 59, Mdm2-MdmX inh 72, Beta cell apopt 91 | Mdm2 MdmX conf 88 | Full FLuc ctr inactive
Oc1ccc(N=Nc2ccc3c(c2)OCCO3)c2ncccc12	T cruzi inh 68, Calb FLC 89, SKKanGAS inh 89, Mdm2-MdmX inh 98, CSC inhib 98, Beta cell apopt 96 | Mdm2 MdmX conf 87 | Full FLuc ctr inactive
CCCCNC(=O)c1c(N)n(/N=C/c2ccccn2)c2nc3ccccc3nc12	Mdm2-MdmX inh 60 | Mdm2 MdmX conf inactive | Full FLuc ctr 72
O=[N+]([O-])c1ccc(Cl)cc1Sc1cccc2cccnc12	none
COc1c(/C=N/Nc2ccc([N+](=O)[O-])cc2[N+](=O)[O-])c(C)nn1-c1ccccc1	Mdm2-MdmX inh 54.1 | Mdm2 MdmX conf inactive
CC1CCC(C(C)C)C(OC(=O)Cn2c(-c3ccc(Br)cc3)[n+](C)c3ccccc32)C1 (stereo not drawn)	T cruzi inh 63!, Calb FLC 108, Mdm2-MdmX inh 100, Beta cell apopt 106 | Mdm2 MdmX conf 95 | Full FLuc ctr 57
Cc1ccc(CS(=O)(=O)c2ncc(Cl)c(C(=O)Nc3nnc(C(C)C)s3)n2)cc1	Mdm2-MdmX inh 96, CSC inhib 111 | Mdm2 MdmX conf inactive | Full FLuc ctr inactive
COc1cc(/C=N/N(C)S(=O)(=O)c2ccc(C)cc2)cc([N+](=O)[O-])c1O	none
O=C1OC(Nc2ccc(F)c([N+](=O)[O-])c2)c2ccccc21 (stereo not drawn)	none
CCC(C)Nc1nc(-c2cccc(OC)c2O)nc2ccccc12 (stereo not drawn)	none
COc1ccc(N(Cc2ccccc2)S(=O)(=O)c2cccc(C(=O)Nc3ccccn3)c2)cc1	Mdm2-MdmX inh 57.2 (no result: T cruzi inh, Calb FLC, SKKanGAS inh, CSC inhib) | Mdm2 MdmX conf inactive
O=C(CN1C(=O)NC2(CCc3ccccc32)C1=O)Nc1ccccc1Cl (stereo not drawn)	none (no result: T cruzi inh, Calb FLC, SKKanGAS inh)
Cc1c(Cc2ccccc2)c(=O)n2c([nH]c3ccccc32)c1C#N	Mdm2-MdmX inh 61.3 | Mdm2 MdmX conf 41.6 | Full FLuc ctr 57.2
Cc1ccc(S(=O)(=O)N(CC(=O)N/N=C/c2cccc(Cl)c2)c2cccc3cccnc23)cc1	Mdm2-MdmX inh 66 (no result: T cruzi inh) | Mdm2 MdmX conf inactive

Screening data (PubChem)
